ChEMBL document CHEMBL3112407 (Bioorg Med Chem Lett, 2014)

What was measured:
[1] = test system: A-431; assay: cells; format: functional, cell-based; conditions: Homo sapiens, A-431, 72 h
[2] = cells; format: functional, cell-based; conditions: Homo sapiens, Calu-3, 72 h
[3] = test system: BT-474; assay: cells; format: functional, cell-based; conditions: Homo sapiens, BT-474, 72 h
[4] = test system: NCI-H1975; assay: cells; format: functional, cell-based; conditions: Homo sapiens, NCI-H1975, 72 h
[5] = biological target: Receptor tyrosine-protein kinase erbB-2 (Homo sapiens, UniProt P04626); assay: Inhibition of HER2 (unknown origin) after 10 mins
Sequence of Receptor tyrosine-protein kinase erbB-2 (P04626 whole entry): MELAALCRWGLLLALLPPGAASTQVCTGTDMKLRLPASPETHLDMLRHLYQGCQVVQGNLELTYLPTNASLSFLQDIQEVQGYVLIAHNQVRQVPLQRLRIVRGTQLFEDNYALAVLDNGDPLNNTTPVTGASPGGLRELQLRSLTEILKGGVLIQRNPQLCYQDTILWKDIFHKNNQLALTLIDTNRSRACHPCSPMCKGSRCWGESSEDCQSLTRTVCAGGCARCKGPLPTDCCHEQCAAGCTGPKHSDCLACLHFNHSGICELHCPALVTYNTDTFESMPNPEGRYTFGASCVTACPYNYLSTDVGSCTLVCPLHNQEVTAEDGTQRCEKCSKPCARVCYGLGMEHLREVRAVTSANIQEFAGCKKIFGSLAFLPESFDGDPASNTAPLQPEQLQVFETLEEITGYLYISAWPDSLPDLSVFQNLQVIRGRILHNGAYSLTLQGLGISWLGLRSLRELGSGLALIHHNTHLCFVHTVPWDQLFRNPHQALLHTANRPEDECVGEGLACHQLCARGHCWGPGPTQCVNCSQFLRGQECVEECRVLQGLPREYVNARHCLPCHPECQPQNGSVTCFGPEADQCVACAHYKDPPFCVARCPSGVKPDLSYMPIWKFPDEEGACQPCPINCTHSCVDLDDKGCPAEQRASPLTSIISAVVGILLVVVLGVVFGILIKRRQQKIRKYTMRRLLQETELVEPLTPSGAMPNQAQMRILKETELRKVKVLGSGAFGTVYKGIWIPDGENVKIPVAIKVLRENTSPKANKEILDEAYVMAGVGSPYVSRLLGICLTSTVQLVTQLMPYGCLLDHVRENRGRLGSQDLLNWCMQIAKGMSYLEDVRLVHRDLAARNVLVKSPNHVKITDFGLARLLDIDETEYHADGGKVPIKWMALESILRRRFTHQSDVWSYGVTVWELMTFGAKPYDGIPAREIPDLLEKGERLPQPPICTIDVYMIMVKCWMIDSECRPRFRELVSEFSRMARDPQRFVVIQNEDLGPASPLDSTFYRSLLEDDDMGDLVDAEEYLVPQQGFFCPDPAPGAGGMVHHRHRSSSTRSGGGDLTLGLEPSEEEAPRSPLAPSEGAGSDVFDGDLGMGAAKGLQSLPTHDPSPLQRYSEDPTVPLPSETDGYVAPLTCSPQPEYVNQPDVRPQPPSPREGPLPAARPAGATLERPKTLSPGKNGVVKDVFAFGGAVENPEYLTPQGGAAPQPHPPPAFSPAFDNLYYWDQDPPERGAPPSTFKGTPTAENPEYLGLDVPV

[6] = test system: NCI-N87; assay: cells; format: functional, cell-based; conditions: Homo sapiens, NCI-N87, 72 h
[7] = biological target: T1, Epidermal growth factor receptor (Homo sapiens, UniProt P00533); format: cell-based, KB
T1 sequence (P00533 whole entry): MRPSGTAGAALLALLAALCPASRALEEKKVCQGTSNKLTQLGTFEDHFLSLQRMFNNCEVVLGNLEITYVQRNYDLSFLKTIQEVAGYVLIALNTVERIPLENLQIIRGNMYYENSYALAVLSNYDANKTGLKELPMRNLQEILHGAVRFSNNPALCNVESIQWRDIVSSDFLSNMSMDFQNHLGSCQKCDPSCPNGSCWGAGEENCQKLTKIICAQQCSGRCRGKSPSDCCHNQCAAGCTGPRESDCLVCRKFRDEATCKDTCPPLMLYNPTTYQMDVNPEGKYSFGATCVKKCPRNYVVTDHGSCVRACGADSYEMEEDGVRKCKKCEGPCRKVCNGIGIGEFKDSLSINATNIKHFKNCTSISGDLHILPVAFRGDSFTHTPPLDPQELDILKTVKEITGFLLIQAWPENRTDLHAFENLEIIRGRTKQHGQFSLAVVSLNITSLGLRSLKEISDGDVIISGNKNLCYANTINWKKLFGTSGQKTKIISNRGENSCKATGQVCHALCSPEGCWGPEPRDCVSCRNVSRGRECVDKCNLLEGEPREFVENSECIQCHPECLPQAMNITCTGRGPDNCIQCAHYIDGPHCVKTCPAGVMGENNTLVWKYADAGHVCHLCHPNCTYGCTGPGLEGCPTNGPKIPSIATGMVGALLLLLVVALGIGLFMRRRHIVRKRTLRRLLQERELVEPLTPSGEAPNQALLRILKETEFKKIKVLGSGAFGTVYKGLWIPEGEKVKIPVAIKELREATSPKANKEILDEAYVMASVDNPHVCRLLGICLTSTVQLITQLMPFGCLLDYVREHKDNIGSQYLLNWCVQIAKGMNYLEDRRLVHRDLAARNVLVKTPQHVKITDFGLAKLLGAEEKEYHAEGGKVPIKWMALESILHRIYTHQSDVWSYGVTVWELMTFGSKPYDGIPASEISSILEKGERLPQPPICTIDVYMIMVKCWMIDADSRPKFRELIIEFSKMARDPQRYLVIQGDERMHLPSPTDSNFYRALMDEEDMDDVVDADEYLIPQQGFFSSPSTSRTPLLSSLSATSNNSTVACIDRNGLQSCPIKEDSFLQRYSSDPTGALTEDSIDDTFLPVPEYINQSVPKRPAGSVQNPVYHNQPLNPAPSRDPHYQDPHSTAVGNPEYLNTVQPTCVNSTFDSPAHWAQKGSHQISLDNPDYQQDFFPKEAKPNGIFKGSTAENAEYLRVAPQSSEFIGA

[8] = biological target: T1, Epidermal growth factor receptor
[9] = test system: A-431; assay: Ratio of gefitinib IC50 to compound IC50 for human A431 cells; format: functional
Method in brief: (§1)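 MTT growth assay: cells in ATCC-recommended medium with 10% FBS, seeded at 5.0 × 10³ cells/well, adhered overnight at 37 °C, 5% CO₂. Compound added, then 72 h incubation. MTT added for 4 h. Absorbance read at 550 nm, corrected at 690 nm. IC₅₀ from nonlinear regression of concentration–response data. Ratio is the reference-drug IC₅₀ over the compound IC₅₀ from this assay.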

[10] = test system: Calu-3; assay: Ratio of erlotinib IC50 to compound IC50 for human Calu3 cells; format: functional
Method in brief: as §1

[11] = test system: BT-474; assay: Ratio of gefitinib IC50 to compound IC50 for human BT474 cells; format: functional
Method in brief: as §1

[12] = test system: NCI-H1975; assay: Ratio of erlotinib IC50 to compound IC50 for human NCI-H1975 cells; format: functional
Method in brief: as §1

[13] = test system: BT-474; assay: Ratio of erlotinib IC50 to compound IC50 for human BT474 cells; format: functional
Method in brief: as §1

[14] = test system: NCI-N87; assay: Ratio of gefitinib IC50 to compound IC50 for human NCI-N87 cells; format: functional
Method in brief: as §1

[15] = test system: Calu-3; assay: Ratio of gefitinib IC50 to compound IC50 for human Calu3 cells; format: functional
Method in brief: as §1

[16] = test system: NCI-N87; assay: Ratio of erlotinib IC50 to compound IC50 for human NCI-N87 cells; format: functional
Method in brief: as §1

[17] = test system: NCI-H1975; assay: Ratio of gefitinib IC50 to compound IC50 for human NCI-H1975 cells; format: functional
Method in brief: as §1

[18] = test system: A-431; assay: Ratio of erlotinib IC50 to compound IC50 for human A431 cells; format: functional
Method in brief: as §1

Row | IC50 [1] | IC50 [2] | IC50 [3] | IC50 [4] | IC50 [5] | IC50 [6] | IC50 [7] | IC50 [8] | Structure (SMILES) | Ratio IC50 [9] | Ratio IC50 [10] | Ratio IC50 [11] | Ratio IC50 [12] | Ratio IC50 [13] | Ratio IC50 [14] | Ratio IC50 [15] | Ratio IC50 [16] | Ratio IC50 [17] | Ratio IC50 [18]
1 | 0.69 µM | 0.95 µM | 1.15 µM | 1.23 µM | 0.29 µM | 0.27 µM |  |  | C#Cc1cccc(Nc2ncnc3cc4c(cc23)N(C(=O)/C=C/CN2CCCCC2C)CCO4)c1 (stereo not given) |  |  |  |  |  |  |  |  |  | 
2 | 0.34 µM | 0.55 µM | 0.87 µM | 0.87 µM | 0.29 µM | 0.16 µM | 0.042 µM | 0.004 µM | C#Cc1cccc(Nc2ncnc3cc4c(cc23)N(C(=O)/C=C/CN2CCCCC2)CCO4)c1 |  |  |  |  |  |  |  |  |  | 
3 | 0.48 µM | 2.06 µM | 1.33 µM | 1.46 µM | 1.11 µM | 0.22 µM | 0.78 µM | 0.016 µM | C#Cc1cccc(Nc2ncnc3cc4c(cc23)N(C(=O)/C=C/CN2CCN(C)CC2)CCO4)c1 |  |  |  |  |  |  |  |  |  | 
4 | > 10 µM | > 10 µM | > 10 µM | > 10 µM |  | > 10 µM | > 10 µM |  | C#Cc1cccc(Nc2ncnc3cc4c(cc23)N(C(=O)/C=C/CN2CCC(C)CC2)CCCO4)c1 |  |  |  |  |  |  |  |  |  | 
5 | > 10 µM | > 10 µM | > 10 µM | > 10 µM |  | > 10 µM | > 10 µM |  | C#Cc1cccc(Nc2ncnc3cc4c(cc23)N(C(=O)/C=C/CN2CCCCC2C)CCCO4)c1 (stereo not given) |  |  |  |  |  |  |  |  |  | 
6 | 1.82 µM | > 10 µM | > 10 µM | 1.74 µM |  | > 10 µM | > 10 µM |  | C#Cc1cccc(Nc2ncnc3cc4c(cc23)N(C(=O)/C=C/CN2CCCC2)CCCO4)c1 |  |  |  |  |  |  |  |  |  | 
7 | 0.11 µM | 0.71 µM | 0.33 µM | 0.32 µM | 0.23 µM | 0.12 µM | 0.06 µM | 0.003 µM | C#Cc1cccc(Nc2ncnc3cc4c(cc23)N(C(=O)/C=C/CN2CCCC2)CCO4)c1 |  |  |  |  |  |  |  |  |  | 
8 | 0.4 µM | 1.67 µM | 1.38 µM | 0.89 µM | 0.33 µM | 0.25 µM | 0.082 µM | 0.005 µM | C#Cc1cccc(Nc2ncnc3cc4c(cc23)N(C(=O)/C=C/CN2CCC(C)CC2)CCO4)c1 |  |  |  |  |  |  |  |  |  | 

Second part, the compound before the results:

Row | Structure (SMILES) | IC50 [1] | IC50 [2] | IC50 [3] | IC50 [4] | IC50 [5] | IC50 [6] | IC50 [7] | IC50 [8] | Ratio IC50 [9] | Ratio IC50 [10] | Ratio IC50 [11] | Ratio IC50 [12] | Ratio IC50 [13] | Ratio IC50 [14] | Ratio IC50 [15] | Ratio IC50 [16] | Ratio IC50 [17] | Ratio IC50 [18]
9 | C#Cc1cccc(Nc2ncnc3cc4c(cc23)N(C(=O)/C=C/CN(CC)CC)CCO4)c1 | 0.19 µM | 0.35 µM | 0.55 µM | 0.68 µM | 0.25 µM | 0.15 µM | 0.042 µM | 0.005 µM |  |  |  |  |  |  |  |  |  | 
10 | C#Cc1cccc(Nc2ncnc3cc4c(cc23)N(C(=O)/C=C/CN(C)C)CCO4)c1 | 0.23 µM | 0.14 µM | 0.24 µM | 0.3 µM | 0.25 µM | 0.046 µM | 0.046 µM | 0.003 µM | 2.4 | 6.6 | 1.5 | 18 | > 42 | 22 | 7.1 | > 210 | 33 | 3.3
11 | C#Cc1cccc(Nc2ncnc3cc4c(cc23)N(C(=O)/C=C/CN2CCOCC2)CCCO4)c1 | > 10 µM | > 10 µM | > 10 µM | > 10 µM |  | > 10 µM | > 10 µM |  |  |  |  |  |  |  |  |  |  | 
12 | C#Cc1cccc(Nc2ncnc3cc4c(cc23)N(C(=O)/C=C/CN2CCN(C)CC2)CCCO4)c1 | > 10 µM | > 10 µM | > 10 µM | > 10 µM |  | > 10 µM | > 10 µM |  |  |  |  |  |  |  |  |  |  | 
13 | C#Cc1cccc(Nc2ncnc3cc4c(cc23)N(C(=O)/C=C/CN2CCCCC2)CCCO4)c1 | > 10 µM | > 10 µM | > 10 µM | 8.59 µM |  | > 10 µM | > 10 µM |  |  |  |  |  |  |  |  |  |  | 
14 | C#Cc1cccc(Nc2ncnc3cc4c(cc23)N(C(=O)/C=C/CN(CC)CC)CCCO4)c1 | 2.16 µM | > 10 µM | > 10 µM | > 10 µM |  | > 10 µM | > 10 µM |  |  |  |  |  |  |  |  |  |  | 
15 | C#Cc1cccc(Nc2ncnc3cc4c(cc23)N(C(=O)/C=C/CN(C)C)CCCO4)c1 | 1.75 µM | > 10 µM | > 10 µM | 1.86 µM |  | > 10 µM | > 10 µM |  |  |  |  |  |  |  |  |  |  | 
16 | C#Cc1cccc(Nc2ncnc3cc4c(cc23)N(C(=O)/C=C/CN2CCOCC2)CCO4)c1 | 0.53 µM | 1.01 µM | 1.39 µM | 0.77 µM | 0.93 µM | 0.6 µM | 0.64 µM | 0.012 µM |  |  |  |  |  |  |  |  |  | 
